Experimental data as given in ChEMBL document CHEMBL3745620, “Design and Synthesis of DiselenoBisBenzamides (DISeBAs) as Nucleocapsid Protein 7 (NCp7) Inhibitors with anti-HIV Activity” (J Med Chem, 2015).
Active and inactive are the calls of the source. The calls are words filed in the database; no cut-off is given here.

How the values were obtained:
[1] = Selectivity index, ratio of CC50 for human MT4 cells to EC50 for HIV1 3B; format: toxicity, cell-based; details: read-out: Ratio CC50/EC50
Method in brief: (§1)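 Compounds added at start in serial 5-fold dilutions, triplicate wells, to mock- and virus-infected cells (100-300 CCID50 per well). After 5 days, viability by MTT reduction (OD540). Mean ± SD, at least two experiments.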

[2] = Selectivity index, ratio of CC50 for human MT4 cells to EC50 for HIV-2 ROD; format: toxicity, cell-based; details: read-out: Ratio CC50/EC50; method in brief: as §1
[3] = system: Human immunodeficiency virus 1; assay: Antiviral activity against HIV1 3B infected in human MT4 cells assessed as inhibition of viral replication by measuring p24 Ag production at 2 ug/ml measured at 31 hrs post infection by ELISA; format: functional, organism-based
Method in brief: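 MT-4 cells infected with HIV-1 IIIB at m.o.i. 0.5, 1 h adsorption, then seeded at 45,000 cells/well at 37°C. Compound added at times from 0 to 25 h post-infection. Read-out was p24 in supernatant by ELISA at 31 h post-infection.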

[4] = system: Human immunodeficiency virus 2; assay: Antiviral activity against HIV2 ROD infected in human MT4 cells assessed as protection against virus-induced cytopathic effect after 5 days by MTT assay; format: functional, organism-based; details: Human immunodeficiency virus 2, ISOLATE ROD, MT4, 120 h
Method in brief: (§2)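 MT-4 cells in RPMI 1640 with 10% heat-inactivated FCS, resuspended at 6 x 10^5 cells/ml. Compounds added at start in serial 5-fold dilutions, triplicate wells, to mock- and virus-infected cells (100-300 CCID50 per well). After 5 days, viability by MTT reduction (OD540). […] Mean ± SD, at least two experiments.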

[5] = Cytotoxicity against human MT4 cells assessed as cell viability after 5 days by MTT assay; format: cell-based; method in brief: as §1
[6] = system: Human immunodeficiency virus 1; assay: Antiviral activity against HIV1 3B infected in human MT4 cells assessed as protection against virus-induced cytopathic effect after 5 days by MTT assay; format: functional, organism-based; details: Human immunodeficiency virus 1, 3B, MT4, 120 h; method in brief: as §2
[7] = system: Human immunodeficiency virus 1; assay: Antiviral activity against HIV1 3B persistently infected in HUT78 cells assessed as reduction of p24 production after 43 hrs by ELISA; format: functional, organism-based; details: Human immunodeficiency virus 1, 3B, HuT78, 43 h
Method in brief: (§3)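 Chronically HIV-1 IIIB-infected HuT-78 cells washed four times in PBS to remove free virions and seeded at 2 × 10^5 cells/well with 7 serial 5-fold compound dilutions for 43 h at 37°C. Supernatant p24 measured by ELISA. Cytotoxicity was run in parallel by MTT plus microscopy. SI = CC50/EC50. Mean ± SD, ≥2 experiments.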

[8] = system: HuT78; assay: Inhibition of NCp7 of HIV1 3B persistently infected in HUT78 cells assessed as accumulation of unprocessed Gag polyprotein after 43 hrs by Western blot analysis; format: cell-based; details: Human immunodeficiency virus 1
Method in brief: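 Washed HuT-78(IIIB) cells (2x10^5 in 1 ml) treated with compound for 43 h at 37°C. Virions pelleted from clarified supernatant (36,670 g, 2 h, 4°C), lysed, run on SDS-PAGE and transferred to PVDF. Blot probed with mouse anti-p24 (1:5000), then HRP anti-mouse (1:2500), with chemiluminescent detection.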

[9] = Cytotoxicity against human HUT78 cells assessed as reduction in cell viability after 5 days by MTT assay; format: cell-based
[10] = Selectivity index, ratio of CC50 for human HUT78 cells to EC50 for HIV1 3B; format: toxicity, cell-based; details: read-out: Ratio CC50/EC50; method in brief: as §3
[11] = system: Human immunodeficiency virus 1; assay: Antiviral activity against NNRTI-resistant HIV1 RES056 harboring reverse transcriptase K103N/181C double mutant infected in human MT4 cells; format: functional, organism-based; details: Human immunodeficiency virus 1, RES056, MT4
Method in brief: (§4)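 MT-4 cells in RPMI 1640 with 10% heat-inactivated FCS were infected at the start of the experiment, with compound added across serial 5-fold dilutions in triplicate wells. Cells were seeded at 6 x 10^5 cells/ml. After 5 days, protection against virus-induced cytopathic effect was read by MTT reduction at OD540. […] Values are means ± SD of at least two experiments.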

[12] = Antiviral activity against nevirapine-resistant SIV mac251 infected in human MT4 cells; format: functional, cell-based; details: Simian immunodeficiency virus; method in brief: as §4
[13] = system: Human immunodeficiency virus 1; assay: Antiviral activity against NRTI/NNRTI-resistant HIV1 L6 harboring reverse transcriptase V75I/F77L/K103N/F116Y/Q151M/M184V mutant infected in human MT4 cells; format: functional, organism-based; details: Human immunodeficiency virus 1, L6, MT4; method in brief: as §4
[14] = system: Human immunodeficiency virus 1; assay: Antiviral activity against ritonavir-resistant HIV1 3B/RIT infected in human MT4 cells; format: functional, organism-based; details: Human immunodeficiency virus 1, 3B/RIT; method in brief: as §4
[15] = system: Human immunodeficiency virus 1; assay: Antiviral activity against ritonavir-resistant HIV1 B12 harboring […] L10I/I15V/I54V/L63P/V82A/I85V mutant infected in human MT4 cells; format: functional, organism-based; details: Human immunodeficiency virus 1, B12, MT4; method in brief: as §4

| SMILES | selectivity ratio [1] | selectivity ratio [2] | inhibition [3] | EC50 [4] [µM] | CC50 at 120 h [5] [µM] | EC50 [6] [µM] | EC50 [7] [µM] | inhibition [8] | CC50 at 120 h [9] [µM] | selectivity ratio [10] | EC50 [11] [µM] | EC50 [12] [µM] | EC50 [13] [µM] | EC50 [14] [µM] | EC50 [15] [µM] |
| --- | --- | --- | --- | --- | --- | --- | --- | --- | --- | --- | --- | --- | --- | --- | --- |
| COC(=O)[C@@H]1CCCN1C(=O)c1ccccc1[Se][Se]c1ccccc1C(=O)N1CCC[C@H]1C(=O)OC | ≤ 2 | 2 | Active | 4.56 | 10.1 | ≥ 4.32 |  |  |  |  |  |  |  |  |  |
| CC1CNC(=O)c2ccccc2SSc2ccccc2C(=O)N1 (stereo not drawn) |  |  |  |  |  |  | > 7.5 | Dose-dependent effect | > 7.5 | > 54 |  |  |  |  |  |
| NS(=O)(=O)c1ccc(NC(=O)c2ccccc2[Se][Se]c2ccccc2C(=O)Nc2ccc(S(N)(=O)=O)cc2)cc1 | 6 | 6 | Active | 3.03 | 17.4 | 2.82 | 8.25 | Dose-dependent effect | > 35 | > 4 |  |  |  |  |  |
| CCOC(=O)CNC(=O)c1ccccc1[Se][Se]c1ccccc1C(=O)NCC(=O)OCC | 7 | 9 | Active | 0.74 | 6.26 | 0.91 |  |  |  |  |  |  |  |  |  |
| NS(=O)(=O)c1ccc(OC(=O)c2ccccc2[Se][Se]c2ccccc2C(=O)Oc2ccc(S(N)(=O)=O)cc2)cc1 | < 1 | < 1 | Active | > 18.6 | 18.6 | > 18.6 |  | Dose-dependent effect |  |  |  |  |  |  |  |
| NS(=O)(=O)c1ccc(NC(=O)c2cccnc2[Se][Se]c2ncccc2C(=O)Nc2ccc(S(N)(=O)=O)cc2)cc1 | 5 | ≤ 6 | Active | ≥ 3.11 | 19.2 | 3.77 |  | Dose-dependent effect |  |  |  |  |  |  |  |
| O=C(O)[C@@H]1CCCN1C(=O)c1ccccc1[Se][Se]c1ccccc1C(=O)N1CCC[C@H]1C(=O)O | < 1 | < 1 | Active | > 152 | 152 | > 152 |  | Dose-dependent effect |  |  |  |  |  |  |  |
| CCOC(=O)CC[C@H](NC(=O)c1ccccc1[Se][Se]c1ccccc1C(=O)N[C@@H](CCC(=O)OCC)C(=O)OCC)C(=O)OCC | ≤ 4 | ≤ 4 | Active | ≥ 0.72 | 2.8 | ≥ 0.67 |  |  |  |  |  |  |  |  |  |
| Cc1ccnc2c1NC(=O)c1cccnc1N2C1CC1 [NEVIRAPINE] | > 60 |  |  | > 15 | > 15 | 0.28 | 0.26 |  | > 14 |  | > 15 | > 15 | > 15 |  |  |
| O=C(O)CNC(=O)c1ccccc1SSc1ccccc1C(=O)NCC(=O)O | < 1 | < 1 | Active | > 58.1 | 58.1 | > 58.1 |  |  |  |  |  |  |  |  |  |
| O=C(O)C[C@H](NC(=O)c1ccccc1[Se][Se]c1ccccc1C(=O)N[C@@H](CC(=O)O)C(=O)O)C(=O)O | < 1 | < 1 | Active | > 151 | 151 | > 151 |  | Dose-dependent effect |  |  |  |  |  |  |  |
| CC(C)[C@H](NC(=O)c1ccccc1[Se][Se]c1ccccc1C(=O)N[C@H](C(=O)O)C(C)C)C(=O)O | 10 | 9 | Active | 14.3 | 136 | 13.9 |  | Dose-dependent effect |  |  |  |  |  |  |  |
| CC[C@H](C)[C@H](NC(=O)c1ccccc1[Se][Se]c1ccccc1C(=O)N[C@H](C(=O)OC)[C@@H](C)CC)C(=O)OC | 4 | ≤ 2 | Active | ≥ 1.25 | 2.99 | 0.84 |  |  |  |  |  |  |  |  |  |
| CC(C)c1nc(CN(C)C(=O)N[C@H](C(=O)N[C@@H](Cc2ccccc2)C[C@H](O)[C@H](Cc2ccccc2)NC(=O)OCc2cncs2)C(C)C)cs1 [RITONAVIR] |  |  | Active | 0.14 |  | 0.09 | 29 | Dose-dependent effect |  |  |  | 0.14 |  | 2.77 | 1.28 |
| COC(=O)[C@H](C)NC(=O)c1ccccc1[Se][Se]c1ccccc1C(=O)N[C@@H](C)C(=O)OC | 5 | 8 | Active | 1.94 | 15.8 | 3.17 |  |  |  |  |  |  |  |  |  |
| COC(=O)C[C@H](NC(=O)c1ccccc1[Se][Se]c1ccccc1C(=O)N[C@@H](CC(=O)OC)C(=O)OC)C(=O)OC | ≤ 3 | ≤ 3 | Active | ≥ 2.75 | 9.74 | ≥ 3.17 |  |  |  |  |  |  |  |  |  |
| C[C@H](NC(=O)c1ccccc1[Se][Se]c1ccccc1C(=O)N[C@@H](C)C(=O)O)C(=O)O | 13 | 26 | Active | 5.38 | 138 | 10.3 |  | Dose-dependent effect |  |  |  |  |  |  |  |
| NS(=O)(=O)c1ccc(NC(=O)c2ccccc2SSc2ccccc2C(=O)Nc2ccc(S(N)(=O)=O)cc2)cc1 | 6 | 30 |  | 0.56 | 10.5 | 3.04 | 2.66 |  | 18.4 | 6.9 |  |  |  |  |  |
